Results from ChEMBL document CHEMBL4334538, “Mitochondrial Impairment by Cyanine-Based Small Molecules Induces Apoptosis in Cancer Cells” (ACS Med Chem Lett, 2020).
pIC50: −log10 of the molar value. Values belong to the compound of their own block, whether it stands above or below them. Activity calls are given as the source filed them. The rule behind the calls is not given here.

Tests used:
[1] = test system: HeLa; experiment: Cytotoxicity against human HeLa cells assessed as reduction in cell viability after 24 hrs by MTT assay
[2] = test system: HeLa; experiment: Cytotoxicity against human HeLa cells assessed as cell killing after 24 hrs by MTT assay; assay type: functional, cell-based
[3] = test system: HeLa; experiment: Cytotoxicity against human HeLa cells assessed as cell death at 10 uM after 24 hrs by MTT assay; assay type: functional, cell-based
[4] = test system: HEK293; experiment: Cytotoxicity against HEK293 cells assessed as reduction in cell viability after 24 hrs by MTT assay; assay type: cell-based; details: Homo sapiens, HEK293, 24 h
[5] = Cytotoxicity against HEK293 cells assessed as cell viability at 5 uM after 24 hrs by MTT assay relative to control; assay type: cell-based; details: human, read-out: Activity
[6] = Drug uptake in mitochondria of human HeLa cells at 150 nM incubated for 20 mins by mito-tracker green dye based laser confocal microscopic analysis; assay type: ADME; details: 0.15 µM
How it was run: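 HeLa cells exposed to compound at 150 nM for 20 min, mitochondria then stained with MitoTracker Green; colocalization by confocal laser scanning microscopy with intensity scatter plots and z-stack maximum projections.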

[7] = test system: HeLa; experiment: Induction of mitochondrial damage in human HeLa cells assessed as opening of MPTP by measuring fold increase in fluorescence intensity at 800 nM after 24 hrs by Calcein AM/CoCl2 based confocal microscopic analysis relative to control; details: Mitochondria
How it was run: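 HeLa cells treated 24 h, then loaded with Calcein AM plus CoCl2; live cells imaged by confocal microscopy and green fluorescence intensity quantified against untreated control.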

[8] = test system: HeLa; experiment: Induction of morphological changes in mitochondria of human HeLa cells assessed as reduction in mitochondrial area at 500 nM after 3 hrs by laser confocal microscopic analysis relative to untreated control
How it was run: (§1)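 Mitochondrial morphology: HeLa cells given 500 nM compound for 3 h, mitochondria visualized by confocal imaging (controls stained with MitoTracker Green); fragmentation scored and average mitochondrial area quantified against control.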

[9] = test system: HeLa; experiment: Decrease in Bcl-2 expression in human HeLa cells assessed as fold change in fluorescent intensity at 900 nM after 24 hrs by Alexa fluor 488/DAPI-staining based confocal microscopic analysis relative to untreated control; assay type: functional
How it was run: (§2)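 Immunofluorescence: HeLa cells treated 24 h, probed with Bcl-2, Bcl-xl or Bax primary antibodies and Alexa Fluor 488 secondary, nuclei counterstained with DAPI; confocal green intensity quantified relative to control.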

[10] = test system: HeLa; experiment: Decrease in Bcl-xl expression in human HeLa cells assessed as fold change in fluorescent intensity at 900 nM after 24 hrs by Alexa fluor 488/DAPI-staining based confocal microscopic analysis relative to untreated control; assay type: functional
How it was run: as §2

[11] = test system: HeLa; experiment: Increase in Bax expression in human HeLa cells assessed as fold change in fluorescent intensity at 900 nM after 24 hrs by Alexa fluor 488/DAPI-staining based confocal microscopic analysis relative to untreated control; assay type: functional
How it was run: as §2

[12] = test system: HeLa; experiment: Decrease in Bcl-2 expression in human HeLa cells at 900 nM after 24 hrs by Western blot analysis relative to control; assay type: functional
How it was run: (§3)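 Western blot of HeLa cellular proteins after 24 h compound treatment; Bcl-2, Bcl-xl and Bax bands quantified relative to control.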

[13] = test system: HeLa; experiment: Decrease in Bcl-xl expression in human HeLa cells at 900 nM after 24 hrs by Western blot analysis relative to control; assay type: functional
How it was run: as §3

[14] = test system: HeLa; experiment: Up regulation of Bax expression in human HeLa cells at 900 nM after 24 hrs by Western blot analysis relative to control; assay type: functional
How it was run: as §3

[15] = test system: HeLa; experiment: Induction of ROS generation in human HeLa cells assessed as fold change in fluorescent intensity at 500 to 800 nM after 24 hrs by H2DCF-DA staining-based fluorescence microscopic analysis relative to untreated control; assay type: functional
How it was run: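 ROS read-out: HeLa cells treated with compound, then incubated with H2DCFDA; green fluorescence imaged by fluorescence/confocal microscopy and intensity quantified versus control.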

[16] = test system: HeLa; experiment: Induction of cell cycle arrest in human HeLa cells assessed as apoptotic cells at 900 nM after 24 hrs by RNase/PI-staining based flow cytometric analysis (reference value: 1.25%); assay type: functional
[17] = test system: HeLa; experiment: Induction of cell cycle arrest in human HeLa cells assessed as accumulation of cells at G0/G1 phase at 900 nM after 24 hrs by RNase/PI-staining based flow cytometric analysis (reference value: 47.43%); assay type: functional
[18] = test system: HeLa; experiment: Induction of cell cycle arrest in human HeLa cells assessed as accumulation of cells at S phase at 900 nM after 24 hrs by RNase/PI-staining based flow cytometric analysis (reference value: 13.83%); assay type: functional
[19] = test system: HeLa; experiment: Induction of cell cycle arrest in human HeLa cells assessed as accumulation of cells at G2/M phase at 900 nM after 24 hrs by RNase/PI-staining based flow cytometric analysis (reference value: 33.91%); assay type: functional
[20] = test system: HeLa; experiment: Induction of apoptosis in human HeLa cells assessed as viable cells at 900 nM after 24 hrs by APC-AnnexinV/7-AAD staining based flow cytometric analysis (reference value: 96.4%); assay type: functional; details: read-out: Activity
How it was run: (§4)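 After 24 h treatment, HeLa cells stained with APC-Annexin V (phosphatidylserine) and 7-AAD (nuclear DNA of necrotic cells), then sorted by flow cytometry into viable, early, late apoptotic and necrotic populations.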

[21] = test system: HeLa; experiment: Induction of apoptosis in human HeLa cells assessed as early apoptotic cells at 900 nM after 24 hrs by APC-AnnexinV/7-AAD staining based flow cytometric analysis (reference value: 0.2%); assay type: functional
How it was run: as §4

[22] = test system: HeLa; experiment: Induction of apoptosis in human HeLa cells assessed as late apoptotic cells at 900 nM after 24 hrs by APC-AnnexinV/7-AAD staining based flow cytometric analysis (reference value: 2.3%); assay type: functional
How it was run: as §4

[23] = test system: HeLa; experiment: Induction of apoptosis in human HeLa cells assessed as necrotic cells at 900 nM after 24 hrs by APC-AnnexinV/7-AAD staining based flow cytometric analysis (reference value: 1.1%); assay type: functional
How it was run: as §4

[24] = test system: HeLa; experiment: Induction of morphological changes in mitochondria of human HeLa cells assessed as mitochondrial fragmentation at 500 nM after 3 hrs by mito-tracker green dye based laser confocal microscopic analysis
How it was run: as §1

[25] = test system: HeLa; experiment: Induction of apoptosis in human HeLa cells assessed as reduction in caspase-3 expression at 900 nM after 24 hrs by Western blot analysis relative to control; assay type: functional
How it was run: (§5)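 HeLa cells incubated 24 h with compound; whole-cell proteins run on gel electrophoresis and blotted for pro-caspase-3 and pro-caspase-9.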

[26] = test system: HeLa; experiment: Induction of apoptosis in human HeLa cells assessed as reduction in caspase-9 expression at 900 nM after 24 hrs by Western blot analysis relative to control; assay type: functional
How it was run: as §5

[27] = test system: HeLa; experiment: Cytotoxicity against human HeLa cells assessed as cell viability at 10 uM after 24 hrs by MTT assay relative to control; assay type: functional; details: read-out: Activity

Structure (SMILES): COc1cccc2c1C(=O)c1c(O)c3c(c(O)c1C2=O)C[C@@](O)(C(=O)CO)C[C@@H]3O[C@H]1C[C@H](N)[C@H](O)[C@H](C)O1 [DOXORUBICIN]
- pIC50 [1]: 5.70

Structure (SMILES): COc1cc(-c2cccs2)[nH]c1/C=C/C1=[N+](C)c2ccccc2C1(C)C
- pIC50 [2]: 5.35 to 6.04
- inhibition [2]: Dose-dependent effect

Structure (SMILES): COc1cc(-c2c(OC)cccc2OC)[nH]c1/C=C/C1=[N+](C)c2ccccc2C1(C)C
- pIC50 [2]: 5.35 to 6.04
- inhibition [2]: Dose-dependent effect

Structure (SMILES): COc1cc(-c2cc3ccccc3s2)[nH]c1/C=C/C1=[N+](C)c2ccccc2C1(C)C
- pIC50 [2]: 5.35 to 6.04
- inhibition [2]: Dose-dependent effect

Structure (SMILES): COc1ccc(OC)c(-c2cc(OC)c(/C=C/C3=[N+](C)c4ccccc4C3(C)C)[nH]2)c1
- pIC50 [2]: 5.35 to 6.04
- inhibition [2]: Dose-dependent effect

Structure (SMILES): COc1cc(-c2cccc(OC)c2OC)[nH]c1/C=C/C1=[N+](C)c2ccccc2C1(C)C
- pIC50 [2]: 5.35 to 6.04
- inhibition [2]: Dose-dependent effect

Structure (SMILES): COc1cc(-c2ccc3c(c2)OCO3)[nH]c1/C=C/C1=[N+](C)c2ccccc2C1(C)C
- pIC50 [2]: 5.35 to 6.04
- inhibition [2]: Dose-dependent effect

Structure (SMILES): COc1ccc(-c2cc(OC)c(/C=C/C3=[N+](C)c4ccccc4C3(C)C)[nH]2)cc1OC
- pIC50 [2]: 5.35 to 6.04
- inhibition [2]: Dose-dependent effect

Structure (SMILES): CCc1c2c(nc3ccc(O)cc13)-c1cc3c(c(=O)n1C2)COC(=O)[C@]3(O)CC
- Activity [3]: inactive

- Drug uptake [6]: Active
- fold change (FC) [8]: 3.4
- Activity [24]: Active
Structure (SMILES): COc1cc(-c2cc3ccccc3[nH]2)[nH]c1/C=C/C1=[N+](C)c2ccccc2C1(C)C.[I-]
- pIC50 [2]: 6.01
- inhibition [2]: Dose-dependent effect
- pIC50 [4]: 5.59
- viability at 24 h, 5 µM [5]: 24%
- fold change (FC) [7]: 3.6
- fold change (FC) [9]: 8.5
- fold change (FC) [10]: 10.1
- fold change (FC) [11]: 2.1
- fold change (FC) [12]: 6.4
- fold change (FC) [13]: 4
- fold change (FC) [14]: 3.6
- fold change (FC) [15]: 16.1
- Activity [16]: 4.68%
- Activity [17]: 67.96%
- Activity [18]: 6.42%
- Activity [19]: 16.79%
- viability at 0.9 µM [20]: 0.1%
- Activity [21]: 0%
- Activity [22]: 99.5%
- Activity [23]: 0.4%
- fold change (FC) [25]: 3.5
- fold change (FC) [26]: 1.9

Structure (SMILES): CC(=O)O[C@H]1C(=O)[C@@]2(C)[C@H]([C@H](OC(=O)c3ccccc3)[C@]3(O)C[C@H](OC(=O)[C@H](O)[C@@H](NC(=O)c4ccccc4)c4ccccc4)C(C)=C1C3(C)C)[C@]1(OC(C)=O)CO[C@@H]1C[C@@H]2O [PACLITAXEL]
- viability at 10 µM [27]: 68.7%

Structure (SMILES): COC1=CC(c2cc3ccccc3[nH]2)=N/C1=C\c1[nH]c(C)cc1C [OBATOCLAX]
- viability at 10 µM [27]: 70.3%

Structure (SMILES): COc1ccc(-c2cc(OC)c(/C=C/C3=[N+](C)c4ccccc4C3(C)C)[nH]2)c(OC)c1
- pIC50 [2]: 5.35 to 6.04
- inhibition [2]: Dose-dependent effect

Structure (SMILES): COc1cc(-c2ccccc2)[nH]c1/C=C/C1=[N+](C)c2ccccc2C1(C)C
- pIC50 [2]: 5.35 to 6.04
- inhibition [2]: Dose-dependent effect

- Drug uptake [6]: Active
- fold change (FC) [8]: 2.6
- Activity [24]: Active
Structure (SMILES): COc1ccc2[nH]c(-c3cc(OC)c(/C=C/C4=[N+](C)c5ccccc5C4(C)C)[nH]3)cc2c1.[I-]
- pIC50 [2]: 6.04
- inhibition [2]: Dose-dependent effect
- pIC50 [4]: 5.58
- viability at 24 h, 5 µM [5]: 25%
- fold change (FC) [7]: 3.9
- fold change (FC) [9]: 5.7
- fold change (FC) [10]: 8.4
- fold change (FC) [11]: 2.4
- fold change (FC) [12]: 9.3
- fold change (FC) [13]: 5.6
- fold change (FC) [14]: 4.1
- fold change (FC) [15]: 22.4
- Activity [16]: 3.47%
- Activity [17]: 63.94%
- Activity [18]: 13.52%
- Activity [19]: 15%
- viability at 0.9 µM [20]: 0.3%
- Activity [21]: 0%
- Activity [22]: 98.7%
- Activity [23]: 1%
- fold change (FC) [25]: 3.7
- fold change (FC) [26]: 2

Structure (SMILES): COc1cc(-c2ccc3ccccc3c2)[nH]c1/C=C/C1=[N+](C)c2ccccc2C1(C)C
- pIC50 [2]: 5.35 to 6.04
- inhibition [2]: Dose-dependent effect

Structure (SMILES): COc1cc(-c2cc3ccccc3o2)[nH]c1/C=C/C1=[N+](C)c2ccccc2C1(C)C
- pIC50 [2]: 5.35 to 6.04
- inhibition [2]: Dose-dependent effect

Structure (SMILES): COc1cc(-c2ccco2)[nH]c1/C=C/C1=[N+](C)c2ccccc2C1(C)C
- pIC50 [2]: 5.35 to 6.04
- inhibition [2]: Dose-dependent effect

Structure (SMILES): COc1cc(-c2ccc[nH]2)[nH]c1/C=C/C1=[N+](C)c2ccccc2C1(C)C
- pIC50 [2]: 5.35 to 6.04
- inhibition [2]: Dose-dependent effect

Structure (SMILES): COc1cc(OC)cc(-c2cc(OC)c(/C=C/C3=[N+](C)c4ccccc4C3(C)C)[nH]2)c1
- pIC50 [2]: 5.35 to 6.04
- inhibition [2]: Dose-dependent effect
